Results: ChEMBL document CHEMBL2331117 (J Med Chem, 2013)

Experiments:
[1] = Plasma concentration in athymic mouse plasma xenografted with human MCF7 cells at 100 mg/kg, po after 8 hrs; assay type: ADME, organism-based; design: dose 100 mg/kg, route oral
[2] = system: Mus musculus; assay: In vivo inhibition of mTORC1-mediated phosphorylation of 4EBP1 at ([…]) in human MCF7 cells xenografted into athymic nude mouse at 100 mg/kg, po after 16 hrs by Western blotting analysis relative to control; assay type: functional; settings: MCF7, 16 h
[3] = system: Mus musculus; assay: In vivo inhibition of mTORC1-mediated phosphorylation of pS6 at (serine 240/244) in human MCF7 cells xenografted into athymic nude mouse at 100 mg/kg, po after 16 hrs by Western blotting analysis relative to control; assay type: functional; settings: MCF7, 16 h
Method in brief: (§1)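 MCF-7 cells (DMEM, 10% FBS) were implanted subcutaneously at 5 × 10^6 cells in 50% cold HBSS/50% growth-factor-reduced matrigel into the hindflank of 5−8 week old female nude mice. At tumor size 40−150 mg, mice received a single oral dose of 100 mg/kg. Tumor lysates were pooled per group. Phospho-AKT (S473, T308), p70S6K (T389), S6 (S240/244) and 4E-BP1 (T37/46) were measured by Western blot normalized to α-tubulin.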

[4] = system: Mus musculus; assay: In vivo inhibition of mTORC1-mediated phosphorylation of pS6 at (serine 240/244) in human MCF7 cells xenografted into athymic nude mouse at 100 mg/kg, po after 4 hrs by Western blotting analysis relative to control; assay type: functional; settings: MCF7, 4 h; method in brief: as §1
[5] = system: Mus musculus; assay: In vivo inhibition of mTORC2-mediated phosphorylation of AKT at […] in human MCF7 cells xenografted into athymic nude mouse at 100 mg/kg, po after 8 hrs by Western blotting analysis relative to control; assay type: functional; settings: MCF7, 8 h
Method in brief: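 Human MCF-7 cells were implanted subcutaneously into the hindflank of female nude mice aged 5−8 weeks, at 5 × 10^6 cells in 50% cold HBSS/50% growth-factor-reduced matrigel. At a tumor size of 40−150 mg, mice got one oral dose. Tumor lysates were pooled per group. Phospho-AKT (T308) was read by Western blot and normalized to α-tubulin.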

[6] = system: Mus musculus; assay: In vivo inhibition of mTORC2-mediated phosphorylation of AKT at serine 473 in human MCF7 cells xenografted into athymic nude mouse at 100 mg/kg, po after 16 hrs by Western blotting analysis relative to control; assay type: functional; settings: MCF7, 16 h; method in brief: as §1
[7] = Drug uptake in tumor of athymic mouse xenografted with human PC3 cells at 100 mg/kg, po after 24 hrs; assay type: ADME, organism-based, Neoplasm, PC-3; design: dose 100 mg/kg, route oral; settings: read-out: Drug uptake
Method in brief: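 PC-3 cells (3 × 10⁶, passages 10–14, in ice-cold HBSS) were implanted sc in 5–8 week old male nude mice. Tumors of 200–500 mg received a single oral 100 mg/kg dose. Plasma and tumor were collected at 1, 4, 8, 16, 24 and 32 h and homogenized in buffer. Lysates were pooled per group (n = 5), and phospho-proteins were measured by Western blot normalized to α-tubulin.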

[8] = target: Vascular endothelial growth factor receptor 2 (Homo sapiens, UniProt P35968); assay: Inhibition of KDR (unknown origin)
[9] = target: Vascular endothelial growth factor receptor 1 (Homo sapiens, UniProt P17948); assay: Inhibition of FLT1 (unknown origin)
[10] = target: Focal adhesion kinase 1 (Homo sapiens, UniProt Q05397); assay: Inhibition of FAK (unknown origin)
Method in brief: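 Part of a 141-protein-kinase selectivity panel run either in house or by an outside contract lab. IC50 is reported as the average of at least two determinations.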

[11] = target: DNA-dependent protein kinase catalytic subunit (Homo sapiens, UniProt P78527); assay: Inhibition of DNA-PK (unknown origin)
[12] = Oral bioavailability in Beagle dog at 3 mg/kg; assay type: ADME, organism-based, Canis lupus familiaris; settings: in vivo
Method in brief: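 For single-dose PK, compound was given intravenously and by oral gavage as a solution in EPW (5% ethanol/45% PEG400/water + 1:2 HCl m/m). Doses were 10 mg/kg in female athymic nude mice and 3 mg/kg in female CD rats and male beagle dogs.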

[13] = AUC (0 to infinity) in Beagle dog at 3 mg/kg, iv; assay type: ADME, organism-based, Canis lupus familiaris; design: time infinity, dose 3 mg/kg, route intravenous; settings: plasma
Method in brief: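 Single-dose PK: female athymic nude mice (10 mg/kg), female CD rats and male beagle dogs (3 mg/kg), male cynomolgus monkeys (3 mg/kg), given iv and by oral gavage. Solution in EPW (5% ethanol/45% PEG400/water), with 1:2 HCl (m/m) for mouse, rat and dog and 1:1.5 HCl (m/m) for monkey. Plasma levels followed over 24 h.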

[14] = Tmax in cynomolgus monkey at 3 mg/kg, po; assay type: ADME, organism-based, Macaca fascicularis; design: dose 3 mg/kg, route oral; settings: in vivo
[15] = target: T1, Phosphatidylinositol 4,5-bisphosphate 3-kinase catalytic subunit alpha isoform (Homo sapiens, UniProt P42336); assay: Inhibition of PI3Kalpha (unknown origin)
Method in brief: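 PI3Kα activity was read as the percentage of ATP consumed, by luciferase–luciferin chemiluminescence (Kinase-Glo). The reaction ran about 2 h at ambient temperature, with ATP consumption kept to 40–60%. Values are the mean of n ≥ 2.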

[16] = Drug uptake in tumor of athymic mouse xenografted with human MCF7 cells at 100 mg/kg, po after 16hrs; assay type: ADME, organism-based, Neoplasm; design: dose 100 mg/kg, route oral; settings: read-out: Drug uptake
[17] = Plasma protein binding in dog at 5 uM; assay type: ADME, cell-free, Canis lupus familiaris; settings: read-out: PPB (converted)
[18] = Plasma protein binding in human at 5 uM; assay type: ADME, cell-free; settings: read-out: PPB (converted)
[19] = Plasma protein binding in monkey at 5 uM; assay type: ADME, cell-free, Macaca mulatta; settings: rhesus monkey, read-out: PPB (converted)
[20] = target: Cytochrome P450 2D6 (Homo sapiens, UniProt P10635); assay: Inhibition of CYP2D6 (unknown origin); assay type: ADME
[21] = Metabolic stability in mouse liver microsomes after 30 mins; assay type: ADME, Microsome; settings: read-out: Stability
[22] = target: T1, Phosphatidylinositol 4,5-bisphosphate 3-kinase catalytic subunit alpha isoform; assay: Inhibition of PI3Kalpha (unknown origin) using PIP2 as substrate after 2 hrs by luminescence assay
[23] = target: Casein kinase II (Homo sapiens, UniProt P19784+P67870+P68400); assay: Inhibition of CK2 (unknown origin); assay type: protein-complex assay
[24] = system: Mus musculus; assay: In vivo inhibition of mTORC1-mediated phosphorylation of pS6 at (serine 240/244) in human PC3 cells xenografted into athymic nude mouse at 100 mg/kg, po after 8 hrs by Western blotting analysis relative to control; assay type: functional; settings: PC-3, 8 h
Method in brief: (§2)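 PC-3 cells grown in DMEM with 20% FBS were implanted subcutaneously at 3 × 10^6 cells in ice-cold HBSS into the hindflank of 5−8 week old male nude mice. At tumor size 200−500 mg, mice received a single oral dose of 100 mg/kg. Plasma and tumors were collected at 1, 4, 8, 16, 24 and 32 h. Tumor lysates from each group (n = 5) were pooled. Phospho-proteins were quantified by Western blot and normalized to α-tubulin.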

[25] = system: Mus musculus; assay: In vivo inhibition of mTORC1-mediated phosphorylation of pS6 at (serine 240/244) in human PC3 cells xenografted into athymic nude mouse at 100 mg/kg, po after 4 hrs by Western blotting analysis relative to control; assay type: functional; settings: PC-3, 4 h; method in brief: as §2
[26] = system: Mus musculus; assay: In vivo inhibition of mTORC2-mediated phosphorylation of AKT at serine 473 in human PC3 cells xenografted into athymic nude mouse at 100 mg/kg, po after 24 hrs by Western blotting analysis relative to control; assay type: functional; settings: PC-3, 24 h; method in brief: as §2

T1 sequence (P42336 whole entry, canonical isoform): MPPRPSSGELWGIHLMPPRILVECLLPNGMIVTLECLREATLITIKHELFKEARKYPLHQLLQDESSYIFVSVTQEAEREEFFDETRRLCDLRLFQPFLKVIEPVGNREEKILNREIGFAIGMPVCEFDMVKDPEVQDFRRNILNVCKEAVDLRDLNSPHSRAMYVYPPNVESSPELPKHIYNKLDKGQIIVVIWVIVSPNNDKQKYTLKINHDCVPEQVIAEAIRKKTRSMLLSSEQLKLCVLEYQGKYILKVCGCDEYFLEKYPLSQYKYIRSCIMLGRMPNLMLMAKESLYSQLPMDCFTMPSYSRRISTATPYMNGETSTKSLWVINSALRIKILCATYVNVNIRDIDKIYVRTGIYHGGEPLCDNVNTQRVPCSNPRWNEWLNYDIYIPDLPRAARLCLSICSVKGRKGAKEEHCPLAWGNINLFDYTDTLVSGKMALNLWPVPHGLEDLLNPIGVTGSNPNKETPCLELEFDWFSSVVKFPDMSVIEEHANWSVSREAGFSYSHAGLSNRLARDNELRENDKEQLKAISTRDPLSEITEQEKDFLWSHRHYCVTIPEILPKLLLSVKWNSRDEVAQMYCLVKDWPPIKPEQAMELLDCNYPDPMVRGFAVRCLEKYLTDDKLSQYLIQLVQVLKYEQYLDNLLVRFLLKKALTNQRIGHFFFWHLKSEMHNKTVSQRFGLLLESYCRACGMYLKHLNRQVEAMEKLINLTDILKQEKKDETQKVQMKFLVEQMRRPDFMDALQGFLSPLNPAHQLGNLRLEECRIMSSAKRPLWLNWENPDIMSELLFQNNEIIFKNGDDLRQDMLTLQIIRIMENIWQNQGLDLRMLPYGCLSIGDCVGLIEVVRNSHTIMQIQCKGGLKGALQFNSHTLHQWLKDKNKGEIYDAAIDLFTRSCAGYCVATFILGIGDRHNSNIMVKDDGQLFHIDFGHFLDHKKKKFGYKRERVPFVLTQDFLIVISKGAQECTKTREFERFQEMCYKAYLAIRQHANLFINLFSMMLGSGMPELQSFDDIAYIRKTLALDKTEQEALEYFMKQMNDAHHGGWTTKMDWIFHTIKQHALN
Sequence of Casein kinase II (P67870 whole entry): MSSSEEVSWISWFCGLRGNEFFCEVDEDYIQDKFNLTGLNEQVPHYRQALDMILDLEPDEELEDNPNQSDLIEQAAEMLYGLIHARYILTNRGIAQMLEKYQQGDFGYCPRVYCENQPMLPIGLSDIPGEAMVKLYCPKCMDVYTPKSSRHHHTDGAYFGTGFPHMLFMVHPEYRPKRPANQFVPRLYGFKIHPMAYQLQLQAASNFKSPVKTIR
Sequence of Casein kinase II (P68400 whole entry): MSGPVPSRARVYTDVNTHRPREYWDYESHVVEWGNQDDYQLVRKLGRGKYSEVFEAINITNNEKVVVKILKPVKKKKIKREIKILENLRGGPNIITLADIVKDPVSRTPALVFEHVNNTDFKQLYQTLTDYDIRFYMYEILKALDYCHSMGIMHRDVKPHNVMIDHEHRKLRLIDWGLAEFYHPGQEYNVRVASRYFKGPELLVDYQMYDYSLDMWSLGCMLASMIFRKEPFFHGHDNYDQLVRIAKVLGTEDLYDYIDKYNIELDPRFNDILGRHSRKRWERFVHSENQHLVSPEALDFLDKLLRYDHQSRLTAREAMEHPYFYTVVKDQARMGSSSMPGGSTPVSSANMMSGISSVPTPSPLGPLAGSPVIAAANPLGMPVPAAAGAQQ
Sequence of Casein kinase II (P19784 whole entry): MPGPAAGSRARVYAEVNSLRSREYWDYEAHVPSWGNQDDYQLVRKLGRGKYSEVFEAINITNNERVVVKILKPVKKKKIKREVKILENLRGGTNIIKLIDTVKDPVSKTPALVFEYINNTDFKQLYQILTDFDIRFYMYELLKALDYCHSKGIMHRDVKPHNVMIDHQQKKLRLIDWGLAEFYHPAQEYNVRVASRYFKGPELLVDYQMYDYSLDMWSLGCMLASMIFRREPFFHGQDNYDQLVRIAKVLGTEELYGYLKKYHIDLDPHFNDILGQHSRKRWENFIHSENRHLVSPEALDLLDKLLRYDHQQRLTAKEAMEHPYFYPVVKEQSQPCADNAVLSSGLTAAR
Sequence of Cytochrome P450 2D6 (P10635 whole entry): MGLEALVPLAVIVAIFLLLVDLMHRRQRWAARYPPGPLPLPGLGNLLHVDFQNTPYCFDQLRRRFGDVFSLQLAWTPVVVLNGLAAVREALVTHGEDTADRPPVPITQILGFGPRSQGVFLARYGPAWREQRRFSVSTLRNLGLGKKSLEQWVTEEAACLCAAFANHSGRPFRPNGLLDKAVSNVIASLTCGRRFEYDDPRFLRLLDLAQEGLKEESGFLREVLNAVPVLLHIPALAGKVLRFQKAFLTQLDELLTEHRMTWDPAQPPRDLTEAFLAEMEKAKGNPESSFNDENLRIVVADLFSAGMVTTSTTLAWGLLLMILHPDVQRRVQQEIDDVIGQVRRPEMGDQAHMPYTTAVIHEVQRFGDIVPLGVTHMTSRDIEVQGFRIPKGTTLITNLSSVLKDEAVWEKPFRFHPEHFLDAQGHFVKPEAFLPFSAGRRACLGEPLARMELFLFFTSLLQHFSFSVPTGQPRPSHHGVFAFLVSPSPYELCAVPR
Sequence of Vascular endothelial growth factor receptor 1 (P17948 whole entry): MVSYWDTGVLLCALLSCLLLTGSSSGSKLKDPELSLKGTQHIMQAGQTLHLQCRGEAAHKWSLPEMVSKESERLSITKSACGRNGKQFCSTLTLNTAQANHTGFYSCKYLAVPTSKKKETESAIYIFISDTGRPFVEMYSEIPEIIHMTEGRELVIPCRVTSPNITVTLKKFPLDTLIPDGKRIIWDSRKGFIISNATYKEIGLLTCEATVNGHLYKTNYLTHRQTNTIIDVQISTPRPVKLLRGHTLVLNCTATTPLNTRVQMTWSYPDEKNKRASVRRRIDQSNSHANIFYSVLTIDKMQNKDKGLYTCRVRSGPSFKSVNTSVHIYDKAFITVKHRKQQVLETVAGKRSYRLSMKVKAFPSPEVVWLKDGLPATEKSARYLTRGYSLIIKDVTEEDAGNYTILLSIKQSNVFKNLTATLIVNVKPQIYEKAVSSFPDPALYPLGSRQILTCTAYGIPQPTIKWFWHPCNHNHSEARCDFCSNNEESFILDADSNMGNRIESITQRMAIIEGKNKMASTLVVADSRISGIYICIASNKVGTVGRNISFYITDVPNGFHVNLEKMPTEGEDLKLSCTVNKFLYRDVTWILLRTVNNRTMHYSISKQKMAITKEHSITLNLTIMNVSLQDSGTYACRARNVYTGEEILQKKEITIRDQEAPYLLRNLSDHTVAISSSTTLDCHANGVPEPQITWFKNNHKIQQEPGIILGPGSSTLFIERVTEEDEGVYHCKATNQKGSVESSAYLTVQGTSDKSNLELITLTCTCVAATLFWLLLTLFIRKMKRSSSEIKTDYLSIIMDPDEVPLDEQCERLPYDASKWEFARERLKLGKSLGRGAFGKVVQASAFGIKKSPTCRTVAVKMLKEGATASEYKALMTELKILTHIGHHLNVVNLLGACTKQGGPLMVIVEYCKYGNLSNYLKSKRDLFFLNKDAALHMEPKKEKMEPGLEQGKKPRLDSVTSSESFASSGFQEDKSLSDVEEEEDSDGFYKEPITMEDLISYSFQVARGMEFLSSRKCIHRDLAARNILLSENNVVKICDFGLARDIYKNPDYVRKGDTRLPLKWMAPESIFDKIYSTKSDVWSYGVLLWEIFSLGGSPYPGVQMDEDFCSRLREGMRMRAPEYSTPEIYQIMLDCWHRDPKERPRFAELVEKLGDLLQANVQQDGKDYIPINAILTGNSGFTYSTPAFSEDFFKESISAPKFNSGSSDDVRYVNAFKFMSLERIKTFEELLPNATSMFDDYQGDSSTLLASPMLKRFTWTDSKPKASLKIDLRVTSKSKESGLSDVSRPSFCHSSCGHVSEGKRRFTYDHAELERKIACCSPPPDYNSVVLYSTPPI
Sequence of Focal adhesion kinase 1 (Q05397 whole entry): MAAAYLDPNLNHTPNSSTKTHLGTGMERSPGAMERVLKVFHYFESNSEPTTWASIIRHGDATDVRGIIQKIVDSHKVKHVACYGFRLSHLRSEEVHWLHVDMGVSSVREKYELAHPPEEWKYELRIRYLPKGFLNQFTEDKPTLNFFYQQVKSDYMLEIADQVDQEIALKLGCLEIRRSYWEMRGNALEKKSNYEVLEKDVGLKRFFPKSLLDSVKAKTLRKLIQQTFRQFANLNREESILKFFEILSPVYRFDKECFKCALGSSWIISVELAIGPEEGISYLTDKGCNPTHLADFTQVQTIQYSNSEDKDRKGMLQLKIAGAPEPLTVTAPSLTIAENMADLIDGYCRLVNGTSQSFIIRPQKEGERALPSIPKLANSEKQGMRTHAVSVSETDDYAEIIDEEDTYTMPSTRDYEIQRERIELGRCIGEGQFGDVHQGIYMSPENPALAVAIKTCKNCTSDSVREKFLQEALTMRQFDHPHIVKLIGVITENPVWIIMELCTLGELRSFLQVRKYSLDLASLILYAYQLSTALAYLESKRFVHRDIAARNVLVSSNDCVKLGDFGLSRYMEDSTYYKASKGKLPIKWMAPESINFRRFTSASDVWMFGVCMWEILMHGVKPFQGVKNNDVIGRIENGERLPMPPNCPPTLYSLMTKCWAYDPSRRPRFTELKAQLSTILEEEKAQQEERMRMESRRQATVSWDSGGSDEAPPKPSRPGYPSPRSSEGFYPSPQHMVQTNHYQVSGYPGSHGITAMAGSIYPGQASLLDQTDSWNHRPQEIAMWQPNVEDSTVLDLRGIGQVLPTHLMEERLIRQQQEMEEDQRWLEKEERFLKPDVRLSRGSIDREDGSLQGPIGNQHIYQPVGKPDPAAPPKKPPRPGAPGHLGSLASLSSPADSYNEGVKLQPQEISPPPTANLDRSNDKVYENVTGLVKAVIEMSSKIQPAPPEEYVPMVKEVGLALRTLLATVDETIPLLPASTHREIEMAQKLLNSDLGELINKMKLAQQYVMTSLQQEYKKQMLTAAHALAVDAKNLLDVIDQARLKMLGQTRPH

Cc1c(C(=O)N2CCOc3ccc(-c4ccc(N)nc4)cc3C2)ccc(S(C)(=O)=O)c1F
concentration at 8 h [1]: 16500 nM | inhibition in vivo at 100 mg/kg [2]: 56% | inhibition in vivo at 100 mg/kg [3]: 36% | inhibition in vivo at 100 mg/kg [4]: 94% | inhibition in vivo at 100 mg/kg [5]: -2% | inhibition in vivo at 100 mg/kg [6]: 69% | concentration at 24 h [7]: 110 nM | IC50 [8]: > 3.5 µM | IC50 [9]: > 3.5 µM | IC50 [10]: > 3.5 µM | IC50 [11]: 8.83 µM | bioavailability [12]: 69.6% | AUC(0-inf) [13]: 11 µM·h | Tmax [14]: 2 h | IC50 [15]: > 3 µM | concentration at 16 h [16]: 2740 nM | fraction unbound at 5 µM [17]: 0.11 | fraction unbound at 5 µM [18]: 0.14 | fraction unbound at 5 µM [19]: 0.1 | INH [20]: > 20 µM | remaining at 0.5 h [21]: 78% | IC50 [22]: > 3 µM | IC50 [23]: > 10 µM | inhibition in vivo at 100 mg/kg [24]: 91% | inhibition in vivo at 100 mg/kg [25]: 90% | inhibition in vivo at 100 mg/kg [26]: 5%
